Experimental data reported in the EternaBench riboswitch data.

Tested on: MS2 coat protein
Experiment: apparent Kd, MS2 coat protein; higher = weaker binding; RNA-MaP array; FMN 200 µM where present
Method in brief: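 Designs were transcribed by stalled E. coli RNA polymerase on Illumina sequencing-chip clusters. They were titrated with SNAP-549-labelled MS2 coat protein from 0.7 or 1.5 nM, doubling to 3 µM, in 100 mM Tris-HCl pH 7.5, 80 mM KCl, 4 mM MgCl2, BSA, DTT, yeast tRNA and Tween-20, without and then with constant ligand. The apparent Kd is the median of filtered per-cluster fits after normalisation of green signal to red-channel RNA signal and control-cluster median Fmax.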

[1] = designed as: ON switch for flavin mononucleotide, no ligand
[2] = ligand present: flavin mononucleotide, designed as: ON switch for flavin mononucleotide
[3] = designed as: OFF switch for flavin mononucleotide, no ligand
[4] = ligand present: flavin mononucleotide, designed as: OFF switch for flavin mononucleotide

## GGAGCCGGCACUGAGGAUAUUCAUAUUAAAACAUGAGGAUCACCCAUGUAGGCCAGAAGGCCUUGGGAGAAGGCAGGUCGGCCCG
[1]
  apparent Kd: 381 nM
[2]
  apparent Kd: 28.4 nM

## ACAUGAGGAUCACCCAUGUAUACAUAGGAUAUUGGUGAUCAGGCAUGUUUUACAGGAUAUGUCUGCGAGAAGGAUGCACGUUGC
[1]
  apparent Kd: 810 nM
[2]
  apparent Kd: 452 nM

## AUCCUACAUGAGGAUCACCCAUGUGACGCCUCAAUAGGAUAUGCGUGUGCCUUGGCGCAUGCAGAAGGAUUGAAGC
[1]
  apparent Kd: 285 nM
[2]
  apparent Kd: 48.1 nM

## AUCAGCUCGUCAGGAUAUACGUCACUGCGUCAGUAGUGUGGUAAGAUCACAUGAGGAUCACCCAUGUAGAAGGGACGAGCUGAU
[3]
  apparent Kd: 14.5 nM
[4]
  apparent Kd: 284 nM

## UAAACAUGAGGAUCACCCAUGUUAUGAUCGGUUGAUGAAUGUGAGGAUAUACUUAAUUUUAUGGAGUAGAAGGCACUGGGUUCU
[1]
  apparent Kd: 29.1 nM
[2]
  apparent Kd: 30 nM

## AUAAAAGUGACAUGAGGAUCACCCAUGUGAAUUAGUAGUAGCAGAAGGCACGUGGGAAGACCAAGUGAGGAUAUGUAACUUUAG
[1]
  apparent Kd: 625 nM
[2]
  apparent Kd: 59.2 nM

## GGGUAGUGAGGAUAUCGUUGUUAGGAGGAGAAGGUAGGAGGCGAGAAGGCACAUGAGGAUCACCCAUGUAUGAG
[3]
  apparent Kd: 31 nM
[4]
  apparent Kd: 28.1 nM

## AAAACUUCAGAGAAGGACCCAUUGGCGUAAUGGGUAGGAUAUCUGACUUGAGGUGUCCUGACAUGAGGAUCACCCAUGUAUAAA
[3]
  apparent Kd: 381 nM
[4]
  apparent Kd: 46 nM

## GCACUUAUAUUUGAACCGAUUCGAACAUGAGGAUCACCCAUGUAGGAUAUGCUAAAAGUUGUGAUGCAGAAGGACAUUAAGUGC
[3]
  apparent Kd: 5.44 nM
[4]
  apparent Kd: 6.74 nM

## AGAUAUGAUGCAGGAUAUCUAUCUUGAAUGAGGAGAGAAGGGCAAGCAGAGAGAUAAGCCUUAUGACAUGAGGAUCACCCAUGU
[3]
  apparent Kd: 10.2 nM
[4]
  apparent Kd: 8.61 nM

## UAUUAACACGAAGGAUAUGCUUACAUGAGGAUCACCCAUGUAUGUAUAUUGAUCCAGAUUUUUGAGCAGAAGGUCGUGAGUAAA
[3]
  apparent Kd: 35.3 nM
[4]
  apparent Kd: 141 nM

## AAGUAUAGAGGAUAUAGUGAGUACUACAUGAGGAUCACCCAUGUUCUUCGUUACGUAUUUCUAGAAGGCUGAUAAA
[3]
  apparent Kd: 105 nM
[4]
  apparent Kd: 248 nM

## CUGUUGUGGUGCUGCUUGGCUUGGAGAGAAGGGUGAUUCACAUGAGGAUCACCCAUGUAGGACUUACAGGAUAUUUCCGGGUCU
[1]
  apparent Kd: 17.8 nM
[2]
  apparent Kd: 18.8 nM

## GCGUGUUGAGGAUAUACGAACAUGUCGCCAGAUGUCAUGGUACAUGAGGAUCACCCAUGUAGAAGGUGGUACGC
[3]
  apparent Kd: 263 nM
[4]
  apparent Kd: 336 nM

## CACACAUGAGGAUCACCCAUGUCGUGGGCGGAAAACUGUGCACAGGAUAUGGUGAGUGCAACUCACCAGAAGGGUGGUCAGGAA
[1]
  apparent Kd: 122 nM
[2]
  apparent Kd: 63 nM

## UAAUAGGGAGGAUAUCCAAUAUAUGACAUGAGGAUCACCCAUGUUUCCACUCGUACCUCCGGAGAAGGCCCAUAAU
[3]
  apparent Kd: 21 nM
[4]
  apparent Kd: 18.7 nM

## CCAUGGUGGGCAGGAUAUCGUCCAGCUUGCGGACGAGAAGGGCUAGAACAUGAGGAUCACCCAUGUGAAAAGCGGGUUGUCCAA
[3]
  apparent Kd: 27.8 nM
[4]
  apparent Kd: 145 nM

## GAUCUGACAGGAUAUACAUGAGGAUCACCCAUGUGCGAGCUAGCGAAAGCUAGCUUAGGUAGAAGGGUCAGAUC
[3]
  apparent Kd: 12.2 nM
[4]
  apparent Kd: 18.1 nM

## AACAAUAAGGAGGAUAUCGUAUCGGAAACGAUACGAGAAGGCUUAACAUGAGGAUCACCCAUGUUCCUCAAUAA
[3]
  apparent Kd: 31.6 nM
[4]
  apparent Kd: 60 nM

## AAAACAUGAGGAUCACCCAUGUAAAGAACGCUUAAUAGAUCUGAGGAUAUACUAGAAUUUAGGUAGUAGAAGGCAGUGGGUACA
[1]
  apparent Kd: 46.6 nM
[2]
  apparent Kd: 30.7 nM

## CGUGUUUAUGUGAGGAUAUUAUCAAGCUGAUUGUGUAAGAAGGCACAUGAGGAUCACCCAUGUGGCGAUUCCGC
[3]
  apparent Kd: 34.2 nM
[4]
  apparent Kd: 215 nM

## AUCCUGCGAGGAUAUACAUAGUGACGUCUGUUAGGUCUCAAACAUGAGGAUCACCCAUGUAGAAGGUGCGUCAC
[3]
  apparent Kd: 19.4 nM
[4]
  apparent Kd: 18.2 nM

## CUAUGAGGAAUAGGAUAUUCGAUCAUGAGGAUAGAAGAAGGGUUACAUGAGGAUCACCCAUGUAUGCACAUGAGGAUCCCUUAG
[3]
  apparent Kd: 235 nM
[4]
  apparent Kd: 226 nM

## CGAGAUACGCUCGUCCGAAAGGAACAUGAGGAUCACCCAUGUAGAAGGCGAUCCGCAACUCGGAUUGAGGAUAUAUACUGCAGA
[3]
  apparent Kd: 139 nM
[4]
  apparent Kd: 91.2 nM

## AUUCCCGGUGUUAGGAUAUCCAACGCCCACGCGAUGGAGAAGGGACAUGAGGAUCACCCAUGUAGAGCUGCAUC
[3]
  apparent Kd: 14.3 nM
[4]
  apparent Kd: 14.5 nM

## AUAAAACAUGAGGAUCACCCAUGUCAACAAAAUCGAGGAUAUGGACAGACUUCGGUCUGUCCAGAAGGCGAAUAAU
[1]
  apparent Kd: 13.7 nM
[2]
  apparent Kd: 14.6 nM

## GGGUACAUCGGAGGAUAUCAUGUAAAUACAUGAGGAUCACCCAUGUCGGUGGAGACAUCGGAGAUUGAGAAGGCCGAUGUACCG
[2]
  apparent Kd: 12.7 nM

## GCUGCAUAGGCAGGAUAUGCAAUAAUUCGAAUAAAAUAUAACGGAUUAACAUGAGGAUCACCCAUGUAGAAGGGCCUGUGCAGU
[3]
  apparent Kd: 5.73 nM
[4]
  apparent Kd: 5.49 nM
